Measurements published in PubChem BioAssay AID504846 (Johns Hopkins Ion Channel Center, 2011).
Activity calls are given as the source filed them.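 The calls were made as follows: active = blocks the KCNK9 potassium channel at some tested concentration and gives a dose response curve; inactive = the rest.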

Biological target: Potassium channel subfamily K member 9 (Homo sapiens) (UniProt Q9NPC2)
Assay: concentration-dependent TASK-3 (KCNK9) blockade – HEK293 cells, thallium flux, SAR follow-up (AID 504846)
Conditions: HEK293-KCNK9, FluxOR thallium flux fluorescence; series mostly up to 30 µM
In short: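 assay system = HEK293 cells stably expressing KCNK9, loaded with FluxOR thallium-sensitive dye | probe or stimulus = K2SO4 and Tl2SO4 flux stimulus (stock 25 mM, 7 mM) | dosing = concentration-response series | timing = 20 min room-temperature compound exposure, 110 s post-stimulus read | measured by = kinetic FluxOR thallium-flux fluorescence measurement | repeats = replicate dose series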

Potassium channel subfamily K member 9 (Homo sapiens), sequence (Q9NPC2 whole entry, looked up): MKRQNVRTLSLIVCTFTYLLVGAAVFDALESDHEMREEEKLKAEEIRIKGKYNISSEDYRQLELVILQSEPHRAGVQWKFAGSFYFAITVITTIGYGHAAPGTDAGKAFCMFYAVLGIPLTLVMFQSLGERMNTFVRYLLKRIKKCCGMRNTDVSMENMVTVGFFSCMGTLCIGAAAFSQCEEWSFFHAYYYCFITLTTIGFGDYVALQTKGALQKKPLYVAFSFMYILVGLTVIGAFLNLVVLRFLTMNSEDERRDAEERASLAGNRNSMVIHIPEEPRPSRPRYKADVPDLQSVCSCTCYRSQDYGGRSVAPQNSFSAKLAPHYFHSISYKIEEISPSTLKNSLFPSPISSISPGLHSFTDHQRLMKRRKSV

How did the outcome turn out when `Cc1cccc(NC(=O)c2cccc(NC(=O)c3ccccc3)c2)c1` was run?
Its outcome is “inactive”.

With `Cc1cccc(C(=O)Nc2cccc(C(=O)Nc3ccccc3)c2)c1` as the compound, how does the outcome read?
The outcome was “inactive”.

`Cc1cccc(C(=O)Nc2ccc(C(=O)Nc3ccccc3)cc2)c1` was tested. Which outcome did it give?
Its outcome is “inactive”.

For `Cc1cccc(NC(=O)c2ccccc2NC(=O)c2ccccc2)c1`, which outcome is on record?
The outcome was “inactive”.

How did the outcome turn out when `Cc1cccc(C(=O)Nc2ccccc2C(=O)Nc2ccccc2)c1` was run?
Its outcome is “inactive”.
